Where a name gives a salt, the structure may show the parent alone. Where a SMILES comes first, the peptide text is derived from it.

Data on six molecules can be found in publication PMC9539578 (Basic & Clinical Pharmacology & Toxicology, 2022).

The target in one assay is T1, GPR15 receptor (Gi/o) (Homo sapiens, UniProt P49685).
T1 sequence (P49685 1-360): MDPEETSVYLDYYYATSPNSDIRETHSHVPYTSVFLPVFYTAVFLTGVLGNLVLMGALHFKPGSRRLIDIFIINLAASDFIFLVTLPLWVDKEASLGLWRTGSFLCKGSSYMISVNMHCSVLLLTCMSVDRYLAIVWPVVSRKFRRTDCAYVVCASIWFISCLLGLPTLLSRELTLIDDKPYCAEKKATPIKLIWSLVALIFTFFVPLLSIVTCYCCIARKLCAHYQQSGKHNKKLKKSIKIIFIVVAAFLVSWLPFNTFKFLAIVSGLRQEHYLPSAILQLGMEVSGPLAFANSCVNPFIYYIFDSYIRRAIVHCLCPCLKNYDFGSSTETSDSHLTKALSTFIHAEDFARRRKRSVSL
As to the kind of experiment: HTRF Gi cAMP assay. The format is cell-based. In a few lines:
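HEK293A cells stably expressing human GPR15 (G418-selected) were harvested non-enzymatically. Where stated, cells were pretreated 24 h with PTX 100 ng/ml. 4000 cells/well in HBSS/20 mM HEPES/1 mM CaCl2/1 mM MgCl2/100 μM IBMX, pH 7.4, were mixed with threefold-diluted peptide in ligand buffer containing 3 μM forskolin, 30 min at room temperature. HTRF cAMP detection ran 1 h in the dark. Standard-curve cAMP was normalized to forskolin and given a four-parameter EC50 fit; triplicates, 3–5 experiments.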
(TR-FRET usually uses a lanthanide donor and a delayed reading to cut background.)

A further assay has as its target GPR15 receptor / Gi1 (Homo sapiens, UniProt P49685). Kind of assay: BRET G protein activation assay, Gi1. The format is cell-based, human (GPR15); rat (Gi1). In a few lines:
(§1)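 HEK293A cells transfected 20–24 h before assay with GPR15 (1.26 μg), Venus(155–239)-Gβ1, Venus(1–155)-Gγ2 and masGRK3ct-Nluc (0.21 μg each), and an optimized amount of the Gα DNA. Cells were given furimazine (1:250) for 3 min, then rising agonist concentrations. BRET ratio is 535/475 nm emission. Emax per concentration was buffer-corrected, normalized to the maximum, and fitted with a four-parameter model. 3–5 independent experiments, 2–3 replicates.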

The target in a further assay is GPR15 receptor / Gi2 (Homo sapiens, UniProt P49685). As to the kind of experiment: BRET G protein activation assay, Gi2. The format is cell-based, human (GPR15); rat (Gi2). A digest of the protocol:
as §1
(Bioluminescence resonance energy transfer reports proximity on the nanometre scale.)

In a further assay the target is GPR15 receptor / GoA (Homo sapiens, UniProt P49685). Kind of assay: BRET G protein activation assay, GoA. The format is cell-based. A digest of the protocol:
as §1

The target of a further assay is GPR15 receptor / Gi3 (Homo sapiens, UniProt P49685). Kind of assay: BRET G protein activation assay, Gi3. The format is cell-based, human (GPR15); rat (Gi3). A digest of the protocol:
as §1

The target in a further assay is GPR15 receptor / GoB (Homo sapiens, UniProt P49685). Kind of assay: BRET G protein activation assay, GoB. The format is cell-based. In a few lines: as §1
The subject of assay [1] is muscarinic acetylcholine receptors. Kind of assay: HTRF Gq IP1 assay, positive control. Conditions: endogenous receptors (mAChR1, mAChR3 and mAChR5) in HEK293A cells. The format is cell-based. In a few lines: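 Carbachol, added at 2× final concentration in HBSS/20 mM HEPES/1 mM CaCl2/1 mM MgCl2/0.01% pluronic acid, pH 7.4, acted on 20 000 HEK293A-GPR15 cells/well with 30 mM LiCl for 30 min at 37 °C. HTRF IP1 detection ran 1 h in the dark at room temperature (665/615 nm). IP1 from a standard curve, buffer-corrected and normalized to the carbachol maximum; 3–5 experiments in triplicate.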

The next assay relates to β2‐adrenergic receptor. As to the kind of experiment: HTRF Gs cAMP assay, positive control. Conditions: endogenous receptor in HEK293A cells. The format is cell-based. In a few lines:
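Run like the Gi cAMP assay without forskolin. HEK293A-GPR15 cells in HBSS/HEPES buffer with 100 μM IBMX, pH 7.4, were stimulated with isoproterenol via the endogenous β2-adrenergic receptor, 30 min at room temperature. HTRF cAMP detection ran 1 h in the dark (665/615 nm). cAMP from a standard curve, buffer-corrected and normalized to the isoproterenol maximum; 3–5 experiments in triplicate.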

Assay [2] addresses T2, G protein-coupled receptor 15 (GPR15) (human) (UniProt P49685).
T2 sequence: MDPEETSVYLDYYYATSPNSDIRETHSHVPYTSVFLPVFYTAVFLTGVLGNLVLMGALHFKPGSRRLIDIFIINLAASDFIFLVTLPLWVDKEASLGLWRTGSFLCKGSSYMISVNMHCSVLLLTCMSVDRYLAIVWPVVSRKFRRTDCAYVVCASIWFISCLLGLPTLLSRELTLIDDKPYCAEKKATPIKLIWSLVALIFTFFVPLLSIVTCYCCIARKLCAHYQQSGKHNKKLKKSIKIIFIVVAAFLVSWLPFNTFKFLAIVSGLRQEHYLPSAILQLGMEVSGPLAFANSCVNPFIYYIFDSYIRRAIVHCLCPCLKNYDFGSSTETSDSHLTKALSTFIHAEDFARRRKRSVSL

GPR15 receptor / Gi1, sequence (P10824 2-354 partner limits assumed, one chain of several): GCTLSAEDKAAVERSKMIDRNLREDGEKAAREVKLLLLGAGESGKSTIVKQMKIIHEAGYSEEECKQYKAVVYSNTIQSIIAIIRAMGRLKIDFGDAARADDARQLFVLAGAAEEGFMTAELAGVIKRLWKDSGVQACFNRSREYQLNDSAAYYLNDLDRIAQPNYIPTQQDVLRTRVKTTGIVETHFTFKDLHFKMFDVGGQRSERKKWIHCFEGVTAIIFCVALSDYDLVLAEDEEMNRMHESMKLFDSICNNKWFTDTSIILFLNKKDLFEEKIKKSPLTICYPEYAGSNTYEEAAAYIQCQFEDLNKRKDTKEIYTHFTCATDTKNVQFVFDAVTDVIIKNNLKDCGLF
GPR15 receptor / Gi1, sequence (P62873 2-340 partner limits assumed, one chain of several): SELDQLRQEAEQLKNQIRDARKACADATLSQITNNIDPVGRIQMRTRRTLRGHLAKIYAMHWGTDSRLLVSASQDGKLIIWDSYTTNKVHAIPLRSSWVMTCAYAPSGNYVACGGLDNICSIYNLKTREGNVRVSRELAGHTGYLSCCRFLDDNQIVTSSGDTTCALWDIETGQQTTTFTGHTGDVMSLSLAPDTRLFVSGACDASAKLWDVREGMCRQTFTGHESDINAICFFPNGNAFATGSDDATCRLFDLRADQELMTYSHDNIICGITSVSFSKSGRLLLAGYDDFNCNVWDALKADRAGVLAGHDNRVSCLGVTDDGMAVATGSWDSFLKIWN
GPR15 receptor / Gi1, sequence (P59768 2-68 partner limits assumed, one chain of several): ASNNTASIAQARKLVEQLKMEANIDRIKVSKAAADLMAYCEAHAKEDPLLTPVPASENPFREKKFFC
GPR15 receptor / GoB, sequence (P09471 2-354 isoform P09471-2 partner limits assumed, one chain of several): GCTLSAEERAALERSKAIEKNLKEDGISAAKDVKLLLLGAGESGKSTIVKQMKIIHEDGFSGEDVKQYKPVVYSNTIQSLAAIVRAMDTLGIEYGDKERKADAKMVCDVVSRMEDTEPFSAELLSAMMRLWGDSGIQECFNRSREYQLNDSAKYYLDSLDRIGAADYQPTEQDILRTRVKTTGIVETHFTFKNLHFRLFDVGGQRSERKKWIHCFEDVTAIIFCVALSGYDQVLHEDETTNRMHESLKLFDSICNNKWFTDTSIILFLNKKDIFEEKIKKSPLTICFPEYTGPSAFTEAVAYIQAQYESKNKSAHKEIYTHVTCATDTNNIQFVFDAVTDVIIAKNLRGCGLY
GPR15 receptor / GoB, sequence (P62873 2-340 partner limits assumed, one chain of several): as the sequence (P62873 2-340 partner limits assumed, one chain of several) above
GPR15 receptor / GoB, sequence (P59768 2-68 partner limits assumed, one chain of several): as the sequence (P59768 2-68 partner limits assumed, one chain of several) above
GPR15 receptor / Gi2, sequence (P04897 2-355 partner limits assumed, one chain of several): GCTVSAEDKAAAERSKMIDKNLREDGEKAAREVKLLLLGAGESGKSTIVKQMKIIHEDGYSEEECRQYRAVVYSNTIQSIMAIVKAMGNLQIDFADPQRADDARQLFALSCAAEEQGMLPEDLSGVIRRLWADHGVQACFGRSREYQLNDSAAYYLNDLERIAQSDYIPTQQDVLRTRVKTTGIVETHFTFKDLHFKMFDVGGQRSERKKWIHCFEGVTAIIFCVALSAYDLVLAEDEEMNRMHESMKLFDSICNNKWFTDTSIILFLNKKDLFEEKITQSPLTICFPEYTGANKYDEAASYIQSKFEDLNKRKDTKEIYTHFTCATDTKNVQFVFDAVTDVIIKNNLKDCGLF
GPR15 receptor / Gi2, sequence (P62873 2-340 partner limits assumed, one chain of several): as the sequence (P62873 2-340 partner limits assumed, one chain of several) above
GPR15 receptor / Gi2, sequence (P59768 2-68 partner limits assumed, one chain of several): as the sequence (P59768 2-68 partner limits assumed, one chain of several) above
GPR15 receptor / Gi3, sequence (P08753 2-354 partner limits assumed, one chain of several): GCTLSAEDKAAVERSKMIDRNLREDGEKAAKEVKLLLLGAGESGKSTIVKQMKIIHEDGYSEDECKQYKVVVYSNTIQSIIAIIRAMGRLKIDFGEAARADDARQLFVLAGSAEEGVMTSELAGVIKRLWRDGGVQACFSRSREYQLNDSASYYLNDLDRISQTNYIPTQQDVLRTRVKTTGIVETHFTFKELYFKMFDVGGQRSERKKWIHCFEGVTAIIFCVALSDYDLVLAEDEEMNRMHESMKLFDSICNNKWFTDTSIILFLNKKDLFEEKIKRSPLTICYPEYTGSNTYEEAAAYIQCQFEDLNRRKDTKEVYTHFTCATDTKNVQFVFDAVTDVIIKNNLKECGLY
GPR15 receptor / Gi3, sequence (P62873 2-340 partner limits assumed, one chain of several): as the sequence (P62873 2-340 partner limits assumed, one chain of several) above
GPR15 receptor / Gi3, sequence (P59768 2-68 partner limits assumed, one chain of several): as the sequence (P59768 2-68 partner limits assumed, one chain of several) above
GPR15 receptor / GoA, sequence (P09471 2-354 partner limits assumed, one chain of several): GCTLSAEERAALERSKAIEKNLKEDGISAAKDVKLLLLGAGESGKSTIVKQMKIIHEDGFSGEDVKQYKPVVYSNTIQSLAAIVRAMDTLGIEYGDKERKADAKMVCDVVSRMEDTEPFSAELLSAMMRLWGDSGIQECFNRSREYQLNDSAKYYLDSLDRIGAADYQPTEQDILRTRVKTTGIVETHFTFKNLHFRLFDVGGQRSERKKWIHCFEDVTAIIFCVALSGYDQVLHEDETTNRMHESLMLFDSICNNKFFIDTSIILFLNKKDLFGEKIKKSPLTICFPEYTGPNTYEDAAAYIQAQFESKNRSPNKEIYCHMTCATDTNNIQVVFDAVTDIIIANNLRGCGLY
GPR15 receptor / GoA, sequence (P62873 2-340 partner limits assumed, one chain of several): as the sequence (P62873 2-340 partner limits assumed, one chain of several) above
GPR15 receptor / GoA, sequence (P59768 2-68 partner limits assumed, one chain of several): as the sequence (P59768 2-68 partner limits assumed, one chain of several) above

By EC50 is commonly meant the midpoint of the concentration-response curve. Read a high EC50 as a less potent agent. `CC(C)C[C@H](NC(=O)[C@H](C)NC(=O)CNC(=O)[C@@H]1CCCN1C(=O)[C@@H](NC(=O)[C@@H](NC(=O)[C@H](Cc1c[nH]c2ccccc12)NC(=O)[C@@H](N)CC(C)C)C(C)C)C(C)C)C(=O)N1CCC[C@H]1C(=O)N[C@@H](CCC(N)=O)C(=O)N[C@H](C(=O)O)C(C)C` [GPR15L(71–81)] (H-LWVVPGALPQV-OH): the EC50 is 407 nM at GPR15 receptor (Gi/o); 724 nM on GPR15 receptor / Gi1; 1700 nM on GPR15 receptor / Gi2; 3020 nM on GPR15 receptor / GoA; 912 nM on GPR15 receptor / Gi3; 2510 nM on GPR15 receptor / GoB.
On to `C[N+](C)(C)CCOC(N)=O` [carbachol, carbamoylcholine chloride], for which the IP1 level entry in [1] was “robust IP1 level increase”.
In the case of `CC(C)NCC(O)c1ccc(O)c(O)c1` (stereo not drawn) [isoproterenol, isoproterenol bitartrate salt], the cAMP level entry in the assay on β2‐adrenergic receptor is reported as “robust cAMP level increase”.
Take pertussis toxin [PTX]: the “inhibition of cAMP production in presence of PTX” value at GPR15 receptor (Gi/o) (hGPR15-HEK293A, PTX 100 ng/ml for 24 h) is reported as “inhibition could be eliminated”.

B1: human GPR15L(71–81) peptide (peptide)
peptide: LWVVPGALPQV
In assay [2], B1 showed a pEC50, BRET G protein activation assay, Gi1 of 6.14; a pEC50, BRET G protein activation assay, Gi2 of 5.77; a pEC50, BRET G protein activation assay, Gi3 of 6.04; a pEC50, BRET G protein activation assay, GoA of 5.52.

B2: human GPR15L(25–81) peptide (ligand)
peptide: KRRPAKAWSGRRTRLCCHRVPSPNSTNLKGHHVRLCKPCKLEPEPRLWVVPGALPQV
On to B2, for which, in assay [2], the pEC50, BRET G protein activation assay, Gi1 stood at 7.79; the pEC50, BRET G protein activation assay, Gi2 was found to be 7.14; the pEC50, BRET G protein activation assay, Gi3 was 7.69; the pEC50, BRET G protein activation assay, GoA came out at 7.28. Further, the pEC50, BRET G protein activation assay, GoB in [2] was 7.54.
